Measurements as given in PMC4142138 (European Journal of Drug Metabolism and Pharmacokinetics, 2014).
In brackets after ≈: the same amount, converted by molar mass.

Key:
[1] = In vitro pH solubility profile in Britton–Robinson buffer; assay type: physicochemical; details: pH 6, aqueous buffer, thermodynamic from solid
Outline: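 Excess solid added to Britton–Robinson buffer at the set pH in a vial, rolled 4 h at ambient temperature. A sample was filtered by centrifugation through a 0.45 μm PVDF membrane. The clear filtrate was assayed by gradient reversed-phase HPLC on C18 (water/acetonitrile, 0.05 % TFA) with UV detection at 220 nm.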

[2] = assay type: in vivo; details: human, whole blood, po, 50 mg
[3] = tested on: healthy elderly subjects; test: Safety and tolerability; assay type: in vivo, human; details: whole study
Outline: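 Healthy elderly (65–80 y) male or non-childbearing female volunteers in a single-centre randomised crossover study; 20 subjects through 4 treatment periods. Each period had omeprazole 20 mg QD for 5 days and a single oral 50 mg test compound dose (fed or fasted), with washout ≥3 days. AEs, vital signs, ECGs, clinical chemistry, haematology, urinalysis and physical examination were summarised by treatment.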

[4] = tested on: CXCR2; details: read-out: IC50 for CXCL8 binding; ref GSK, data on file; cited from earlier work
[5] = all treatment periods, 20 subjects

In the case of `Cc1c(F)cccc1NC(=O)Nc1ccc(Cl)c(S(=O)(=O)[C@H]2CCCNC2)c1O` [danirixin, Danirixin], the solubility at 4 h [1] is reported as 3 µg/mL (≈ 6.79 µM), the half-life [2] is reported as 7 to 9 h and the “serious AEs” value [3] is reported as “no serious AEs”. The “subjects reporting AEs during the study” value [3, 5] was 45%, the “subjects reporting headaches during the study” value [3, 5] was 20% and the IC50 [4] was […].
